Assays:
MCF-7 = details: read-out: activity against MCF-7 breast cancer cells in vitro; cited from earlier work
[1] = test system: p53 tumour suppressor in MDA-MB-231 cells; test: p53 concentration in cell lysates; assay type: cell-based, human; details: 20 µM, 24 h
How it was run: (§1)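 MDA-MB-231 cells were grown in DMEM with 10% FBS and 1% penicillin/streptomycin at 37 °C, 5% CO2. They were reseeded in phenol-red-free DMEM with 10% CPSR1, used near 80% confluence and exposed to 20 µM for 24 h; untreated cells were the control. Cells were trypsinised, washed thrice in cold PBS, spun at 1000× g for 5 min at 4 °C, and 1.5 × 10^6 cells were lysed. Supernatants were frozen at −70 °C. Target protein was measured by antibody-precoated high-sensitivity kit. Three independent experiments in duplicate; one-way ANOVA with Tukey test.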

[2] = test system: Akt protein in MDA-MB-231 cells; test: Akt concentration in cell lysates; assay type: cell-based, human; details: 20 µM, 24 h, control 8.22 U/mL
How it was run: as §1

[3] = test system: proapoptotic Bax in MDA-MB-231 cells; test: Bax concentration in cell lysates; assay type: cell-based, human; details: 20 µM, 24 h
How it was run: as §1

Structure (SMILES): CC(=O)OC1CCC2(C)C(CCC3(C)C2CC=C2C4CC(C)(C)CCC4(C(=O)n4ccc(=O)[nH]c4=O)CCC23C)C1(C)C (stereo not drawn) [1-[(3β)-3-(acetyloxy)-28-oxoolean-12-en-28-yl]-2,4(1 H,3 H)-pyrimidinedione]
- IC50 (MCF-7): < 100 nM

Structure (SMILES): C[C@H]1[C@H](C)CC[C@]2(C(=O)O)CC[C@]3(C)C(=CC[C@@H]4[C@@]5(C)CC[C@H](O)C(C)(C)[C@@H]5CC[C@]43C)[C@H]12 [Ursolic acid 1, Ursolic acid]
- change of p53 level vs control [1]: increased the p53 concentration, but the values were statistically insignificant
- concentration of Akt [2]: 4.49 U/mL
- concentration of Bax [3]: 760 pg/mL

From article PMC12329029 (Scientific Reports, 2025)
